Consider 25 molecules from ChEMBL document CHEMBL1137155, “Identification of [(naphthalene-1-carbonyl)-amino]-acetic acid derivatives as nonnucleoside inhibitors of HCV NS5B RNA dependent RNA polymerase” (Bioorg Med Chem Lett, 2004).

The target of experiment [1] is RNA-directed RNA polymerase (Hepacivirus hominis, UniProt O39930). Description: Inhibitory concentration against HCV NS5B RNA dependent RNA polymerase. In outline: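 Enzyme: recombinant C-terminally truncated NS5B from genotype 1b, BK strain. Inhibitor was pre-incubated with the enzyme for 15 min. An RNA template, NTPs and [α-32P]GTP were then added, and the reaction ran for 2 h at room temperature. Product RNA was collected by filtration, and incorporated radioactivity was measured by scintillation counting.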
Sequence of RNA-directed RNA polymerase (O39930 whole entry, the tested form may be a part): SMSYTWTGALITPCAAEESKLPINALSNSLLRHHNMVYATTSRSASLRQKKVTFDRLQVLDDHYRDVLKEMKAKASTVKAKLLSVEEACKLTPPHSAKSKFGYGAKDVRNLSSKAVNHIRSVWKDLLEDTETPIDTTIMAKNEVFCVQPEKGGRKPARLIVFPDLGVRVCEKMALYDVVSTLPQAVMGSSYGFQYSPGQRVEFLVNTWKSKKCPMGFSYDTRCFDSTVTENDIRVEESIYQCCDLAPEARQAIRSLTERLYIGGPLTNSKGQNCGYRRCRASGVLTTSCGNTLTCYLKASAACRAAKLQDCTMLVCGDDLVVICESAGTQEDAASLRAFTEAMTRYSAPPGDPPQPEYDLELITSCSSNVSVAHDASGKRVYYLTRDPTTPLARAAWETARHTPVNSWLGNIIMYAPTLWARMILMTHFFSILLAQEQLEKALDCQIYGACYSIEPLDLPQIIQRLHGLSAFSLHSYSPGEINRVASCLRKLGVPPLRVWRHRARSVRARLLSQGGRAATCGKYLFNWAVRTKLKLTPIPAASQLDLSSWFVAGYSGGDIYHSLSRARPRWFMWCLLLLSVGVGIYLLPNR

Another experiment concerns the target DNA polymerase beta (Homo sapiens, UniProt P06746). The experiment is described as follows: Inhibitory concentration against human beta polymerase.

A word on the IC50: it is the concentration that gives 50% inhibition. Higher therefore signals a need for much substance. In turn, `C#CCOC(=O)N(CC(=O)O)C(=O)c1c(Br)ccc2c(C(F)(F)F)c(OC)ccc12` showed an IC50 in experiment [1] of 2900 nM.

Take `COc1ccc2c(C(=O)N(CC(=O)O)CC(=O)O)cccc2c1C(F)(F)F`: the IC50 in experiment [1] was 900 nM.

As for `C=CCOC(=O)N(CC(=O)O)C(=O)c1c(Br)ccc2c(C(F)(F)F)c(OC)ccc12`, inhibition in experiment [1] was half-maximal at 3300 nM (IC50).

In experiment [1], `CCCOC(=O)N(CC(=O)O)C(=O)c1c(Br)ccc2c(C(F)(F)F)c(OC)ccc12` had an IC50 of 4900 nM.

For `COc1ccc2c(C(=O)N(CC(=O)O)C(=O)OCC(C)(C)C)c(Br)ccc2c1C(F)(F)F`, inhibition in experiment [1] was half-maximal at 6400 nM (IC50).

Turning to `COc1ccc2c(C(=O)NC(CCC(=O)O)C(=O)O)c(Br)ccc2c1C(F)(F)F` (stereo unspecified), the half-inhibitory concentration (IC50) in experiment [1] was found to be 120 nM.

Turning to `COc1ccc2ccccc2c1C(=O)NC(CC(=O)O)C(=O)O` (stereo unspecified), the IC50 in experiment [1] is over 10000 nM.

The molecule `COc1ccc2c(C(=O)NC(CC(=O)O)C(=O)O)cccc2c1Br` (stereo unspecified) displayed an IC50 in experiment [1] of 1200 nM.

`COc1ccc2c(C(=O)NC(CC(=O)O)C(=O)O)cccc2c1C(F)(F)F` (stereo unspecified) came in with a concentration for half-maximal inhibition (IC50) in experiment [1] of 1300 nM.

As for `COc1ccc2c(C(=O)NC(CCC(=O)O)C(=O)O)cccc2c1C(F)(F)F` (stereo unspecified), 490 nM corresponded to half-maximal inhibition in experiment [1] (IC50).

Regarding `COc1ccc2c(C(=O)N(CC(=O)O)C(=O)OCC(C)C)c(Br)ccc2c1C(F)(F)F`, 7700 nM corresponded to half-maximal inhibition in experiment [1] (IC50).

Consider `COC(=O)N(CC(=O)O)C(=O)c1c(-c2ccc(Cl)cc2)ccc2c(C(F)(F)F)c(OC)ccc12`, for which, in experiment [1], the IC50 was over 20000 nM.

As for `COC(=O)N(CCC(=O)O)C(=O)c1c(Br)ccc2c(C(F)(F)F)c(OC)ccc12`, in experiment [1], the IC50 is over 10000 nM.

As for `COc1ccc2c(C(=O)NC(CC(=O)O)C(=O)O)c(F)ccc2c1C(F)(F)F` (stereo unspecified), in experiment [1], the IC50 is 2100 nM.

Turning to `COc1ccc2c(C(=O)N(C)CC(=O)O)c(Cl)ccc2c1C(F)(F)F`, the concentration for half-maximal inhibition (IC50) in experiment [1] amounted to 5100 nM.

`COC(=O)N(CC(=O)O)C(=O)c1cccc2c(C(F)(F)F)c(OC)ccc12` had a concentration for half-maximal inhibition (IC50) in experiment [1] of over 26000 nM.

For the molecule `COc1ccc2c(C(=O)N(C)CC(=O)O)c(Br)ccc2c1C(F)(F)F`, the IC50 in experiment [1] was determined as 2000 nM.

For `COc1ccc2c(C(=O)NC(CC(=O)O)C(=O)O)c(Br)ccc2c1C(F)(F)F` (stereo unspecified), in experiment [1], the IC50 is 910 nM.

Take `COc1ccc2c(C(=O)NC(CCC(=O)O)C(=O)O)c(F)ccc2c1C(F)(F)F` (stereo unspecified): in experiment [1], half-maximal inhibition (IC50) required 1400 nM.

Regarding `COc1ccc2c(C(=O)NC(CCC(=O)O)C(=O)O)cccc2c1Br` (stereo unspecified), the midpoint of inhibition in experiment [1], the IC50, lay at 590 nM.

In experiment [1], `CCOC(=O)N(CC(=O)O)C(=O)c1c(Br)ccc2c(C(F)(F)F)c(OC)ccc12` gave an IC50 of 3100 nM.

For `COC(=O)N(CC(=O)O)C(=O)c1c(OC)ccc2c(C(F)(F)F)c(OC)ccc12`, half-maximal inhibition in experiment [1] (IC50) required 11300 nM.

As to `COC(=O)N(CC(=O)O)C(=O)c1c(Br)ccc2c(C(F)(F)F)c(OC)ccc12`, the IC50 in experiment [1] was determined as 1400 nM.

In experiment [1], `COC(=O)N(CC(=O)O)C(=O)c1c(F)ccc2c(C(F)(F)F)c(OC)ccc12` displayed an IC50 of 15200 nM.

`COC(=O)N(CC(=O)O)C(=O)c1c(Cl)ccc2c(C(F)(F)F)c(OC)ccc12`: the results for the concentration for half-maximal inhibition (IC50) (in experiment [1]; on DNA polymerase beta) were 5000 nM and over 100000 nM, respectively.
